Assay results: publication PMC9774329 (ACS Omega, 2022)

Assays:
Format in all cases: cell-based, human
[1] = test system: colon (HCT-116) cancer cells; assay: Apoptosis confirmation by DAPI staining; settings: HCT-116, 48 h post-treatment
Procedure, shortened: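 Fixed HCT-116 cells were examined for apoptosis after 48 h compound exposure. Cells were fixed in 4% paraformaldehyde and stained in the dark with DAPI (1.0 μg/mL). Nuclear morphology was assessed by fluorescence confocal scanning microscopy.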

[2] = test system: caspase-3 expression in HCT-116 cells; assay: Caspase-3 detection by ELISA in cell lysates; settings: HCT-116, 48 h treatment, 40 μg/mL
Procedure, shortened: (§1)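 HCT-116 cells were seeded at 50,000 cells/well in a CO2 incubator. After 24 h, at 70–80% confluence, cells received test compound at 40 μg/mL for 48 h; untreated cells served as controls. Cells were PBS-washed, detached with 0.35% trypsin and spun at 1000 rpm. Pellets were lysed 60 min and re-spun at 1000 rpm for 15 min. Lysates were assayed with human caspase-3 or caspase-9 ELISA kits, absorbance 620 nm.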

[3] = test system: caspase-9 expression in HCT-116 cells; assay: Caspase-9 detection by ELISA in cell lysates; settings: HCT-116, 48 h treatment, 40 μg/mL
Procedure, shortened: as §1

HCT-116 cell line = assay: MTT antiproliferative assay on colon cancer cells; settings: HCT-116, MTT, 48 h; compared to 3′-O-methyltaxifolin and quercetin
Procedure, shortened: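 HCT-116 cells were seeded at 20,000 cells/well in DMEM with FBS, L-glutamine, penicillin, streptomycin and selenium chloride at 37 °C in CO2. They were exposed to test compound at 5.0–40 μg/mL for 48 h, with untreated controls. MTT (5.0 mg/mL) was added for 4 h, then DMSO […], and OD was read at 570 nm. Done in triplicate.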

Structure (SMILES) | apoptosis induction (chromatin condensation, nuclear shrinkage) by DAPI staining [1] | caspase-3 expression (ELISA, optical density) [2] | caspase-9 expression (ELISA, optical density) [3] | reduction in the numbers of cancer cells (HCT-116 cell line)
COc1cc([C@H]2Oc3cc(O)cc(O)c3C(=O)[C@@H]2O)ccc1O [Compound 2, 3′-O-Methyltaxifolin] | induced apoptosis | increase | increase | 
O=c1c(O)c(-c2ccc(O)c(O)c2)oc2cc(O)cc(O)c12 [Compound 6, Quercetin] | induced apoptosis | increase | increase | 
O=C1c2c(O)cc(O)cc2OC(c2ccc(O)c(O)c2)C1O (stereo not shown) [Compound 4, Dihydroquercetin (taxifolin)] | induced apoptosis | increase | increase | significant reductions
COc1cc(O)c2c(c1)O[C@H](c1ccc(O)c(OC)c1)[C@@H](O)C2=O [Compound 1, 7,3′-Di-O-methyltaxifolin] | induced apoptosis | increase | increase | significant reductions
COc1c(-c2ccc(O)c(O)c2)oc2cc(O)cc(O)c2c1=O [Compound 5, 3-O-Methylquercetin] | induced apoptosis | increase | increase | significant reductions
COc1cc(O)c2c(c1)O[C@H](c1ccc(O)c(O)c1)[C@@H](O)C2=O [Compound 3, 7-O-Methyltaxifolin] | induced apoptosis | increase | increase | significant reductions
